Experimental data from different studies.
Lines come from different studies, so protocols differ.
EIF2AK4 S808G C-terminal kinase domain: eIF-2-alpha kinase GCN2, C-terminal kinase domain (EIF2AK4, Homo sapiens, UniProt Q9P2K8, S808G)
EIF2AK4 S808G: eIF-2-alpha kinase GCN2 (EIF2AK4, Homo sapiens, UniProt Q9P2K8, S808G)

Cc1cnc(Nc2ccc(C(=O)N3CCC(N4CCCC4)CC3)cc2)nc1-c1cc2ccccc2s1 — remaining binding (EIF2AK4 S808G C-terminal kinase domain; binding, competition with immobilised ligand; 1 µM): 0%
CNC(=O)[C@@H]1CC[C@@H](n2c(-c3ccc4cnccc4c3)nc3ccc(C(=O)NCc4cccc(C(N)=O)c4)cc32)C1 — remaining binding (EIF2AK4 S808G C-terminal kinase domain; binding, competition with immobilised ligand; 1 µM): 82%
Cc1cnn2ncc(-c3ccnc(N(C)C)n3)c2c1 — remaining binding (EIF2AK4 S808G; binding; 1 µM): 96%
CN1CCN(c2ccc(Nc3nccc(-c4ccccc4)n3)cc2C(F)(F)F)CC1 — remaining binding (EIF2AK4 S808G; binding; 10 µM): 0.2%
O=C(O)[C@H]1[C@H](Cn2nnc3ccccc3c2=O)CC[C@@H]1C(=O)c1ccc(OCCC2CCOCC2)cc1 — remaining binding (EIF2AK4 S808G C-terminal kinase domain; cell-free assay, competition with immobilised ligand; 1 µM): 55%
O=C(c1ccc(Nc2ncc(Cl)c(-c3ccc(Cl)s3)n2)cc1)N1CCC(N2CCCC2)CC1 — remaining binding (EIF2AK4 S808G C-terminal kinase domain; binding, competition with immobilised ligand; 1 µM): 0.25%
CN(C)c1nccc(-c2cnn3ncccc23)n1 — remaining binding (EIF2AK4 S808G; binding; 1 µM): 100%
C[C@@H](c1ccc(-n2cnc3c(N)ncnc32)cc1)N1CCc2nn(C)c(Cc3ccccc3)c2C1=O — remaining binding (EIF2AK4 S808G C-terminal kinase domain; binding, competition with immobilised ligand; 0.1 µM): 98%
O=C(Nc1c[nH]nc1C(=O)NC1CCNCC1)c1cc(F)cc(F)c1 — remaining binding (EIF2AK4 S808G C-terminal kinase domain; binding, competition with immobilised ligand; 1 µM): 100%
CCN1CCN(Cc2ccc(C(=O)Nc3ccc(C)c(Oc4ccc5c(c4)CC(=O)N5)c3)cc2C(F)(F)F)CC1 — remaining binding (EIF2AK4 S808G C-terminal kinase domain; binding, competition with immobilised ligand; 1 µM): 100%
COc1ccnn2ncc(-c3ccnc(N(C)C)n3)c12 — remaining binding (EIF2AK4 S808G; binding; 1 µM): 93%
CCC(=N\O)/C(C)=C/c1ccc(F)cc1 — remaining binding (EIF2AK4 S808G C-terminal kinase domain; cell-free assay, competition with immobilised ligand; 1 µM): 70%
C[C@H]1CCN(c2nccc(-c3cnn4ncccc34)n2)C1 — remaining binding (EIF2AK4 S808G; binding; 1 µM): 100%
Cn1nc(C(F)(F)F)cc1-c1cnc(N2CCc3cc(S(=O)(=O)Nc4c(F)cc(Cl)cc4F)cc(N4CCCC4=O)c32)nc1 — remaining binding (EIF2AK4 S808G C-terminal kinase domain; cell-free assay, competition with immobilised ligand; 1 µM): 100%
COc1cnc(Nc2cccc(S(N)(=O)=O)c2)nc1N1CCN(c2ccccc2)CC1 — remaining binding (EIF2AK4 S808G C-terminal kinase domain; binding, competition with immobilised ligand; 1 µM): 95%
O=C(c1ccc(Nc2ncc(Cl)c(-c3cc4ccccc4s3)n2)cc1)N1CCC(N2CCCC2)CC1 — remaining binding (EIF2AK4 S808G C-terminal kinase domain; binding, competition with immobilised ligand; 1 µM): 0%
N[C@H]1CCN(c2nccc(-c3cnn4ncccc34)n2)C1 — remaining binding (EIF2AK4 S808G; binding; 1 µM): 100%
O=C(NCCCC1CCCCC1)c1ccc(CNC(=O)c2cnn(-c3ccccc3)c2C(F)(F)F)cc1 — remaining binding (EIF2AK4 S808G C-terminal kinase domain; cell-free assay, competition with immobilised ligand; 0.1 µM): 100%
CN(CCCC(F)(F)F)c1nccc(-c2cnn3ncccc23)n1 — remaining binding (EIF2AK4 S808G; binding; 1 µM): 99%
O=C(NC[C@@H]1[C@H]2CN(C(=O)OCc3cc(C(F)(F)F)cc(C(F)(F)F)c3)C[C@@H]12)c1ccc2[nH]nnc2c1 — remaining binding (EIF2AK4 S808G C-terminal kinase domain; cell-free assay, competition with immobilised ligand; 1 µM): 84%
c1cnn2ncc(-c3ccnc(N4CCC45COC5)n3)c2c1 — remaining binding (EIF2AK4 S808G; binding; 1 µM): 100%
C[C@@H](c1cccc(C#N)c1)n1cc(Cl)cc(C(N)=O)c1=N — remaining binding (EIF2AK4 S808G C-terminal kinase domain; cell-free assay, competition with immobilised ligand; 1 µM): 50%
